This is an account of results in ChEMBL document CHEMBL3603837, “Indole Glucocorticoid Receptor Antagonists Active in a Model of Dyslipidemia Act via a Unique Association with an Agonist Binding Site” (J Med Chem, 2015).

For orientation: Ki means a dissociation constant, usually derived from enzyme kinetics or from competition with a known ligand. A word on the IC50: it is the concentration at which inhibition is half-maximal.

In assay [1] the target is T1, Glucocorticoid receptor (Homo sapiens, UniProt P04150).
T1 sequence (P04150 whole entry): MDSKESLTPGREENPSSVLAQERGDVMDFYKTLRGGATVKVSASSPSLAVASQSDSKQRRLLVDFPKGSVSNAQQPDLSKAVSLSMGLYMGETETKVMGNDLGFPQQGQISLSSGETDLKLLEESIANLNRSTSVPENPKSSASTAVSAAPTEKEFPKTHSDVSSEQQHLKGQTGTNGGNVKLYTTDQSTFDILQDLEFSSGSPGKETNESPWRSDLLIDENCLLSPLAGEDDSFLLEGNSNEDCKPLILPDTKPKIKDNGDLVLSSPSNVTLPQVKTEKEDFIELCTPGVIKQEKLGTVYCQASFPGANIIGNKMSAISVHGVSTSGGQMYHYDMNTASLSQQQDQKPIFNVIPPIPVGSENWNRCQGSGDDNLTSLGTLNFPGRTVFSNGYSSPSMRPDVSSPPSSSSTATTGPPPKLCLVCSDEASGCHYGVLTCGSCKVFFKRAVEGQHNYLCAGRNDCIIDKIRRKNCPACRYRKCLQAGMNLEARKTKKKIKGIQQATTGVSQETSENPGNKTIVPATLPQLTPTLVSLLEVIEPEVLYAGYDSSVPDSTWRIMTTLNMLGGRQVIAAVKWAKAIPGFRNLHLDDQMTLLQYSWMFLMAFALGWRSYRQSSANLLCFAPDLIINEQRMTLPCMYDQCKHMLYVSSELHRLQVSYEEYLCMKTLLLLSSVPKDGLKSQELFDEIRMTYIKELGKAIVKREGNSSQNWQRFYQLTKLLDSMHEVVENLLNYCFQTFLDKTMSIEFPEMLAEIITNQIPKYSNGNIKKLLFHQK
Briefly: Displacement of [3H]-dexamethasone from human glucocorticoid receptor expressed in HEK293 cells by scintillation counting based radioligand competition binding assay. The format is cell-based. (In general: Displacement assays read how much labelled ligand stays bound in the presence of the test substance.)

Assay [2] concerns the target T2, Mineralocorticoid receptor (Homo sapiens, UniProt P08235).
T2 sequence (P08235 whole entry): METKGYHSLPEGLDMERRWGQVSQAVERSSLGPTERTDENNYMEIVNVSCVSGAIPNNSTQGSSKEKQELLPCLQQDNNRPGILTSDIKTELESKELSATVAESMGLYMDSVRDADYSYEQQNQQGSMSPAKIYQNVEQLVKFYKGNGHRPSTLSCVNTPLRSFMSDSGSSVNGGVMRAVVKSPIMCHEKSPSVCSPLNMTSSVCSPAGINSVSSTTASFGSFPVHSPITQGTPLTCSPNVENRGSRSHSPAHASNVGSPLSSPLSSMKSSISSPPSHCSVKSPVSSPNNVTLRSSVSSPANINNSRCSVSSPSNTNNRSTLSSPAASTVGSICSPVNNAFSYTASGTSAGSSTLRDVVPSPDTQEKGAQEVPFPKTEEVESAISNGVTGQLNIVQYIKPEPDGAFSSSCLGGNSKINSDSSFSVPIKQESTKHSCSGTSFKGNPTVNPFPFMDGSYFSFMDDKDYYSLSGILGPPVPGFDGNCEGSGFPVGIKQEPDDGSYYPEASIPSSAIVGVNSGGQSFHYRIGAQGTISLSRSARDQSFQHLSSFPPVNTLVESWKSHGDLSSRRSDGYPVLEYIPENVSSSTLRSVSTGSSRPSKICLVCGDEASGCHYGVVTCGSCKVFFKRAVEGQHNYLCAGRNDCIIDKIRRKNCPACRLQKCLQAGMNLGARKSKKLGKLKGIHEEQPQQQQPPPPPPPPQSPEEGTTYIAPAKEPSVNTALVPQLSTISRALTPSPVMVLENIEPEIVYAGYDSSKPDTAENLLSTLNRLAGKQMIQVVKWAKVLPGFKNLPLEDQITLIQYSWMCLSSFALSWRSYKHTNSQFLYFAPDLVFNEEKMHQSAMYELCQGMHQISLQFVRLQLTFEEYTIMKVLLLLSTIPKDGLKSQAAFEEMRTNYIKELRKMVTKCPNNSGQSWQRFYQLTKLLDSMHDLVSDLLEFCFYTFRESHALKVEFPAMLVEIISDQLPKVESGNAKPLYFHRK
Description: biochemical.

Assay [3] deals with T1, Glucocorticoid receptor. Description: Antagonist activity against glucocorticoid receptor (unknown origin) expressed in HEK293 cells by GRE-dependent luciferase reporter gene assay. The format is cell-based.
Assay [4] addresses T3, Glucocorticoid receptor (Rattus norvegicus, UniProt P06536).
T3 sequence (P06536 whole entry): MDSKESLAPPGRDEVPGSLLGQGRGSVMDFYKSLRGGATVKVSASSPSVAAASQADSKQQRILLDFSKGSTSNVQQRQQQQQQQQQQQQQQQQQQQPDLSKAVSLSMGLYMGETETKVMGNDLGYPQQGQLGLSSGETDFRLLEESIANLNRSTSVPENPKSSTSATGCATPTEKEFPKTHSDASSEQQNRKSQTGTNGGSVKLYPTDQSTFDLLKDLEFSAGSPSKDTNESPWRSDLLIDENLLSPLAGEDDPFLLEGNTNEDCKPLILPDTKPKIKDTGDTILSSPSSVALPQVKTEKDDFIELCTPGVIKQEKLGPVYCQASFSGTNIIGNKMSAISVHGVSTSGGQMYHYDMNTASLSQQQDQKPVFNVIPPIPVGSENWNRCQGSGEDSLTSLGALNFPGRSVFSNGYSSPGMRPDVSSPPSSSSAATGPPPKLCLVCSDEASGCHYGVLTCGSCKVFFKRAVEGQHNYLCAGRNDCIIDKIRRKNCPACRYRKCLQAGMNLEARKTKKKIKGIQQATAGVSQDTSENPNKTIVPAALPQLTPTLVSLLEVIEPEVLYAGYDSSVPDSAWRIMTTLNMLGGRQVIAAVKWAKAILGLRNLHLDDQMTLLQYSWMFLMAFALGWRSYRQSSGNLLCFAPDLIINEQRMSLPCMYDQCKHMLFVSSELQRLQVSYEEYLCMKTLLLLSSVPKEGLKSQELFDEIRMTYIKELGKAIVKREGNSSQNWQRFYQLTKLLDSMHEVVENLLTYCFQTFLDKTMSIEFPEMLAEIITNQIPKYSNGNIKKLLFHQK
Briefly: Antagonist activity against glucocorticoid receptor in rat H4-IIE cells assessed as inhibition of dexamethasone-induced receptor transactivation pre-incubated for 1 hr before dexamethasone addition and measured 24 hrs post dexamethasone stimulation by tyrosine aminotransferase enzyme assay. The format is cell-based.

For assay [5], the target named is T4, Glucocorticoid receptor (Homo sapiens) (UniProt P04150).
T4 sequence (whole entry): T1 sequence (P04150 whole entry)
Briefly: Agonist activity at glucocorticoid receptor (unknown origin) expressed in HEK293 cells by GRE-dependent luciferase reporter gene assay. The format is cell-based. A general note: In a reporter assay the amount or activity of a reporter protein is the signal.

Assay [6] deals with T5, Glucocorticoid receptor (Rattus norvegicus) (UniProt P06536).
T5 sequence (whole entry): T3 sequence (P06536 whole entry)
Briefly: Agonist activity at glucocorticoid receptor in rat H4-IIE cells assessed as receptor transactivation incubated for 24 hrs by tyrosine aminotransferase enzyme assay. The format is cell-based. The essentials:
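Rat hepatoma H4IIEC3 cells grown in DMEM with 10% FBS, plated at 100000 cells/well overnight at 37 °C, 5% CO2, then switched to DMEM/F12 with 5% CS-FBS for 24 h. Test compounds at about 0.09 nM–25 μM for 24 h. Lysates given TAT substrate (4.74 mM L-tyrosine, 13.3 mM α-ketoglutarate, pH 7.6) for 2 h at 37 °C, then KOH. A340 read against a standard curve; EC50 from four-parameter logistic fit.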

Molecules are shown by their SMILES. Active and inactive are the calls of the source. The rule behind the calls is not given here.

Consider `CS(=O)(=O)Nc1cccc2c(-c3ccc(F)cc3)c[nH]c12`, for which the figures for the Ki (on Glucocorticoid receptor [1]; in assay [2]) were 94.6 nM and 225 nM, respectively.
For `COc1ccccc1-c1c[nH]c2c(NS(C)(=O)=O)cccc12`, on Glucocorticoid receptor [1], the Ki came out at 3.06 nM. The IC50 at Glucocorticoid receptor [3] turned out to be 235 nM; on Glucocorticoid receptor [4] it was 1180 nM.
With `CS(=O)(=O)Nc1cccc2cc[nH]c12`, the Ki turned out to be 50 nM at Glucocorticoid receptor [1] and 952 nM in assay [2].
For `COc1cc(NS(C)(=O)=O)c2[nH]c(C)c(-c3ccccc3)c2c1` the same measures were 39.8 nM and 3890 nM.
`COc1cc(F)ccc1-c1c(Cc2ccccc2)[nH]c2c(NS(C)(=O)=O)cc(C(C)C)cc12`: the figures for the Ki (at Glucocorticoid receptor [1]; in assay [2]) were 0.543 nM and 4250 nM, respectively. Besides, the IC50 turned out to be 7.54 nM at Glucocorticoid receptor [3] and 292 nM on Glucocorticoid receptor [4]. In addition, the result in assay [5] and in assay [6] was inactive.
Take `COc1ccc(F)cc1-c1c(-c2ccccc2)[nH]c2c(NS(C)(=O)=O)cccc12`: the Ki on Glucocorticoid receptor [1] came to 53.7 nM; in assay [2], 3920 nM.
On to `COc1cc(F)ccc1-c1c(CN(C)Cc2ccccc2)[nH]c2c(NS(C)(=O)=O)cc(C(C)(C)C)cc12`, for which, on Glucocorticoid receptor [4], the IC50 was 14.4 nM. Also, the outcome in assay [6] was inactive. The compound also came in with a Ki in assay [2] of 3880 nM.
As for `COc1cc(F)ccc1-c1c(C)[nH]c2c(NS(C)(=O)=O)cc(F)cc12`, the Ki at Glucocorticoid receptor [1] is 1.32 nM; in assay [2] it was 44.7 nM. In addition, the results for the IC50 against Glucocorticoid receptor [3] and at Glucocorticoid receptor [4] were 22 nM and 63.4 nM, respectively. For the same compound, the outcome in assay [5] and in assay [6] was inactive.
For `COc1cc(F)ccc1-c1c(CN(C)Cc2ccccc2)[nH]c2c(N)cc(F)cc12`, the Ki in assay [2] came out at 2120 nM.
Consider `COc1cc(F)ccc1-c1c(CN(C)Cc2ccccc2)[nH]c2c(NS(C)(=O)=O)cc(C(C)C)cc12`, for which the Ki at Glucocorticoid receptor [1] worked out at 1.22 nM; in assay [2], 1580 nM. Moreover, the IC50 on Glucocorticoid receptor [3] came out at 2.76 nM; at Glucocorticoid receptor [4] it was 10.6 nM. Besides, the result in assay [5] and in assay [6] was inactive.
With `COc1cc(NS(C)(=O)=O)c2[nH]c(C)c(-c3cc(F)ccc3OC)c2c1`, the Ki at Glucocorticoid receptor [1] is 115 nM; in assay [2] it was 38.4 nM.
On to `COc1ccc(Cl)cc1-c1c[nH]c2c(NS(C)(=O)=O)cccc12`, for which the Ki at Glucocorticoid receptor [1] stood at 5.45 nM; in assay [2], 4470 nM. Further, the figures for the IC50 against Glucocorticoid receptor [3] and at Glucocorticoid receptor [4] were 143 nM and 1250 nM, respectively. Also, the outcome in assay [5] and in assay [6] was inactive.
For `CS(=O)(=O)Nc1cccc2c(-c3cccc(Cl)c3)c[nH]c12`, the figures for the Ki (on Glucocorticoid receptor [1]; in assay [2]) were 5.04 nM and 2.1 nM, respectively. Also, the IC50 was 180 nM against Glucocorticoid receptor [3] and 76 nM at Glucocorticoid receptor [4].
